Reference: ChEMBL document CHEMBL5375970, “Discovery of Potent and Selective WDR5 Proteolysis Targeting Chimeras as Potential Therapeutics for Pancreatic Cancer” (J Med Chem, 2023)
The source made the active and inactive calls.

Key:
[1] = biological target: WD repeat-containing protein 5 (Homo sapiens, UniProt P61964); assay: Binding affinity to full-length N-terminal His-tagged WDR5 (unknown origin) expressed in Escherichia coli BL21 (DE3) cells assessed as dissociation constant by isothermal titration calorimetry
Summary of the method: (§1)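 Inverse ITC was run with His-tagged VCB (pVHL54–213 co-expressed with EloB1–104 and EloC1–112) and E. coli BL21(DE3)-expressed WDR5, both purified by HisTrap and Superdex 200 gel filtration. Titrations were VCB into ligand, VCB into the ligand–WDR5 complex, and WDR5 into ligand. Three independent replicates were done, reported as mean ± SD, and the first injection was excluded from fitting.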

[2] = Binding affinity to His-tagged VCB/full-length N-terminal His-tagged WDR5 (unknown origin) expressed in Escherichia coli BL21 (DE3) cells assessed as dissociation constant by isothermal titration calorimetry; set-up: species or system Homo sapiens; summary of the method: as §1
[3] = biological target: T1, von Hippel-Lindau disease tumor suppressor/WD repeat-containing protein 5 (Homo sapiens, UniProt P61964+P40337); assay: PROTAC activity at VHL/WDR5 in human MIA PaCa-2 cells assessed as degradation of WDR5 protein incubated for 18 hrs by Western blotting analysis; assay type: cell-based
Summary of the method: (§2)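 Five PDAC lines (MIA PaCa-2 in DMEM; BxPC-3, HPAF-II, Panc10.05 and PANC-1 in RPMI 1640; all with 10% FBS) given DMSO or compound over a concentration range up to 50 μM for 18 h. Lysates immunoblotted for WDR5 against tubulin. For MIA PaCa-2, DC50 and Dmax were fitted from 4 independent experiments.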

[4] = biological target: T1, von Hippel-Lindau disease tumor suppressor/WD repeat-containing protein 5; assay: PROTAC activity at VHL/WDR5 in human BXPC-3 cells assessed as degradation of WDR5 protein incubated for 18 hrs by Western blotting analysis; assay type: cell-based; summary of the method: as §2
[5] = biological target: T1, von Hippel-Lindau disease tumor suppressor/WD repeat-containing protein 5; assay: PROTAC activity at VHL/WDR5 in human HPAF-II cells assessed as degradation of WDR5 protein incubated for 18 hrs by Western blotting analysis; assay type: cell-based; summary of the method: as §2
[6] = biological target: T1, von Hippel-Lindau disease tumor suppressor/WD repeat-containing protein 5; assay: PROTAC activity at VHL/WDR5 in human Panc1005 cells assessed as degradation of WDR5 protein incubated for 18 hrs by Western blotting analysis; assay type: cell-based; summary of the method: as §2
[7] = biological target: T1, von Hippel-Lindau disease tumor suppressor/WD repeat-containing protein 5; assay: PROTAC activity at VHL/WDR5 in human PANC-1 cells assessed as degradation of WDR5 protein incubated for 18 hrs by Western blotting analysis; assay type: cell-based; summary of the method: as §2
[8] = biological target: T1, von Hippel-Lindau disease tumor suppressor/WD repeat-containing protein 5; assay: PROTAC activity at VHL/WDR5 in human MIA PaCa-2 cells assessed as hook effect upto 50 uM incubated for 18 hrs by Western blotting analysis; assay type: cell-based; summary of the method: as §2
[9] = biological target: T1, von Hippel-Lindau disease tumor suppressor/WD repeat-containing protein 5; assay: PROTAC activity at VHL/WDR5 in human BXPC-3 cells assessed as hook effect upto 50 uM incubated for 18 hrs by Western blotting analysis; assay type: cell-based; summary of the method: as §2
[10] = biological target: T1, von Hippel-Lindau disease tumor suppressor/WD repeat-containing protein 5; assay: PROTAC activity at VHL/WDR5 in human HPAF-II cells assessed as hook effect upto 50 uM incubated for 18 hrs by Western blotting analysis; assay type: cell-based; summary of the method: as §2
[11] = biological target: T1, von Hippel-Lindau disease tumor suppressor/WD repeat-containing protein 5; assay: PROTAC activity at VHL/WDR5 in human Panc1005 cells assessed as hook effect upto 50 uM incubated for 18 hrs by Western blotting analysis; assay type: cell-based; summary of the method: as §2
[12] = biological target: T1, von Hippel-Lindau disease tumor suppressor/WD repeat-containing protein 5; assay: PROTAC activity at VHL/WDR5 in human PANC-1 cells assessed as hook effect upto 50 uM incubated for 18 hrs by Western blotting analysis; assay type: cell-based; summary of the method: as §2
[13] = biological target: T1, von Hippel-Lindau disease tumor suppressor/WD repeat-containing protein 5; assay: PROTAC activity at VHL/WDR5 in human MIA PaCa-2 cells assessed as decrease in WDR5 protein by measuring degradation concentration incubated for 18 hrs by Western blotting analysis; assay type: cell-based
Summary of the method: (§3)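 MIA PaCa-2 cells were grown in DMEM with 10% FBS and treated with a concentration series for 18 h. Total lysates were Western blotted for WDR5 against a tubulin loading control using fluorescent secondary antibodies. DC50 and Dmax were fitted from 4 independent experiments.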

[14] = biological target: T1, von Hippel-Lindau disease tumor suppressor/WD repeat-containing protein 5; assay: PROTAC activity at VHL/WDR5 in human MIA PaCa-2 cells assessed as maximal degradation of WDR5 protein incubated for 18 hrs by Western blotting analysis relative to control; assay type: cell-based; summary of the method: as §3
[15] = biological target: T1, von Hippel-Lindau disease tumor suppressor/WD repeat-containing protein 5; assay: PROTAC activity at VHL/WDR5 in human MIA PaCa-2 cells assessed as degradation of WDR5 protein at 0.1 uM by Western blotting analysis; assay type: cell-based; settings: TDE = time-dependent effect
Summary of the method: (§4)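 Time course: MIA PaCa-2 cells given DMSO or 0.1 μM compound and harvested at the indicated times. Lysates immunoblotted for WDR5, with tubulin as loading control. Representative of at least two independent experiments.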

[16] = biological target: T1, von Hippel-Lindau disease tumor suppressor/WD repeat-containing protein 5; assay: PROTAC activity at VHL/WDR5 in human MIA PaCa-2 cells assessed as degradation of WDR5 protein at 0.1 uM incubated for 2 hrs by Western blotting analysis; assay type: cell-based; summary of the method: as §4
[17] = biological target: T1, von Hippel-Lindau disease tumor suppressor/WD repeat-containing protein 5; assay: PROTAC activity at VHL/WDR5 in human MIA PaCa-2 cells assessed as maximal degradation of WDR5 protein at 0.1 uM incubated for 24 hrs by Western blotting analysis; assay type: cell-based; summary of the method: as §4
[18] = biological target: T1, von Hippel-Lindau disease tumor suppressor/WD repeat-containing protein 5; assay: PROTAC activity at VHL/WDR5 in human MIA PaCa-2 cells assessed as degradation of WDR5 protein at 0.5 uM incubated for 4 hrs in presence of carfilzomib by Western blotting analysis; assay type: cell-based
Summary of the method: (§5)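 Rescue: MIA PaCa-2 cells pretreated for 2 h with 0.4 μM carfilzomib or with OICR-9429 at several concentrations, then given DMSO or 0.5 μM compound for a further 4 h. WDR5 immunoblotted against tubulin. Representative of at least two experiments.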

[19] = biological target: T1, von Hippel-Lindau disease tumor suppressor/WD repeat-containing protein 5; assay: PROTAC activity at VHL/WDR5 in human MIA PaCa-2 cells assessed as degradation of WDR5 protein at 0.5 uM incubated for 4 hrs in presence of OICR-9429 by Western blotting analysis; assay type: cell-based; summary of the method: as §5
[20] = biological target: T1, von Hippel-Lindau disease tumor suppressor/WD repeat-containing protein 5; assay: PROTAC activity at VHL/WDR5 in human MIA PaCa-2 cells assessed as degradation of WDR5 protein at 1.5 uM incubated for 2 hrs by Western blotting analysis; assay type: cell-based
Summary of the method: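 MIA PaCa-2 cells given DMSO or 1.5 μM compound for 2 h. Lysates prepared for proteomics were checked by WDR5 immunoblot.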

[21] = biological target: T1, von Hippel-Lindau disease tumor suppressor/WD repeat-containing protein 5; assay: PROTAC activity at VHL/WDR5 in human MIA PaCa-2 cells assessed as degradation of WDR5 protein at 1.5 uM incubated for 2 hrs by TMT-labeled mass spectrometry based quantitative proteomics assay; assay type: cell-based
Summary of the method: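 TMT proteomics: MIA PaCa-2 cells given DMSO or 1.5 μM compound (2 h in the figure legend, 2.5 h in the methods). Cells lysed in 8 M urea pH 8.0, reduced with DTT, alkylated with iodoacetamide, then digested with LysC/trypsin overnight at 37 °C. Peptides TMT10plex-labelled and analyzed by MS. Cutoffs P < 0.01 and log2 fold change > 0.5, three biological replicates.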

MIA PaCa-2 = assay: Growth inhibition of human MIA PaCa-2 cells incubated for 6 days by MTS assay; assay type: functional; settings: MIA PaCa-2, 144 h, time 6 day
Summary of the method: (§6)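 MTS read-out. PDAC cells seeded at 500 or 1000 per well and exposed to a compound concentration series for 6 days, with medium plus fresh compound replaced every 2 days. MTS incubated 0.5–2 h, absorbance read at 490 nm. Growth normalized to DMSO. Three independent experiments, mean ± SEM; GI50 by nonlinear regression.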

BXPC-3 = assay: Growth inhibition of human BXPC-3 cells incubated for 6 days by MTS assay; assay type: functional; settings: BXPC-3, 144 h, time 6 day; summary of the method: as §6
HPAF-II = assay: Growth inhibition of human HPAF-II cells incubated for 6 days by MTS assay; assay type: functional; settings: 144 h, time 6 day; summary of the method: as §6
Panc1005 = assay: Growth inhibition of human Panc1005 cells incubated for 6 days by MTS assay; assay type: functional; settings: Panc1005, 144 h, time 6 day; summary of the method: as §6
PANC-1 = assay: Growth inhibition of human PANC-1 cells incubated for 6 days by MTS assay; assay type: functional; settings: PANC-1, 144 h, time 6 day; summary of the method: as §6
[22] = Cmax in Swiss albino mouse at 75 mg/kg,ip administration measured for 0.5 hrs by LC-MS/MS analysis; assay type: ADME, organism-based; set-up: time 0.5 hrs, dose 75 mg/kg, route ip; settings: in vivo
Summary of the method: (§7)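 Six male Swiss albino mice were each given one intraperitoneal dose of a solution formulation at 75 mg/kg. […] Plasma was quantified by LC–MS/MS (LLOQ 5.03 ng/mL), values are means of three mice per time point, and PK was derived by nonlinear regression.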

[23] = AUC (0 to last) in Swiss albino mouse at 75 mg/kg,ip administration measured for 0.5 to 12 hrs by LC-MS/MS analysis; assay type: ADME, organism-based; set-up: time upper 12 hrs, dose 75 mg/kg, time lower 0.5 hrs, route ip; settings: in vivo; summary of the method: as §7
[24] = Drug distribution in Swiss albino mouse plasma at 75 mg/kg,ip administration measured for 4 hrs by LC-MS/MS analysis; assay type: ADME, organism-based; summary of the method: as §7
[25] = Drug distribution in Swiss albino mouse plasma at 75 mg/kg,ip administration measured for 12 hrs by LC-MS/MS analysis; assay type: ADME, organism-based; summary of the method: as §7
[26] = Toxicity in Swiss albino mouse assessed as clinical signs of toxicity at 75 mg/kg,ip observed after 0.5 to 12 hrs; assay type: organism-based; settings: in vivo, time 0.5-12 hrs
Summary of the method: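 Six male Swiss albino mice were given one intraperitoneal dose of a solution formulation at 75 mg/kg and observed for clinical signs during the 12 h PK sampling period (0.5–12 h).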

## Cc1ncsc1-c1ccc(CNC(=O)[C@@H]2C[C@@H](O)CN2C(=O)[C@@H](NC(=O)CNC(=O)c2ccc(F)c(-c3ccc(N4C[C@@H](C)N(C)[C@@H](C)C4)c(NC(=O)c4c[nH]c(=O)cc4C(F)(F)F)c3)c2)C(C)(C)C)cc1
[1]
  Kd: 0.122 µM
[2]
  Kd: 0.232 µM
[3]
  Activity: Dose-Dependent Effect
[4]
  Activity: Dose-Dependent Effect
[5]
  Activity: Dose-Dependent Effect
[6]
  Activity: Dose-Dependent Effect
[7]
  Activity: Dose-Dependent Effect
[8]
  Activity: inactive
[9]
  Activity: inactive
[10]
  Activity: inactive
[11]
  Activity: inactive
[12]
  Activity: inactive
[13]
  DC50: 0.092 µM
[14]
  Emax: 73%
[15]
  Activity: Tde
[16]
  Activity: Active
[17]
  Activity: Active
[18]
  Activity: inactive
[19]
  Activity: Active
[20]
  Activity: Active
[21]
  Activity: Active
MIA PaCa-2
  GI50: 5.7 µM
BXPC-3
  GI50: 4 µM
HPAF-II
  GI50: 9.2 µM
Panc1005
  GI50: 14.3 µM
PANC-1
  GI50: 32.7 µM
[22]
  Cmax: 5000 nM
[23]
  AUC(0-t): 7300 ng·h/mL
[24]
  concentration at 4 h: 1000 nM
[25]
  concentration at 12 h: > 100 nM
[26]
  Activity: Non-Toxic
